# Reference: ChEMBL document CHEMBL1157144, “Novel 16-membered macrolides modified at C-12 and C-13 positions of midecamycin A1 and miokamycin. Part 1: Synthesis and evaluation of 12,13-carbamate and 12-arylalkylamino-13-hydroxy analogues” (2008)
# Key:
# Format in all cases: functional
# Streptococcus pneumoniae [1] = assay: Antibacterial activity against susceptible Streptococcus pneumoniae after 20 hrs by agar dilution method
# In short: (§1)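 MIC by agar dilution. Strains grown on blood agar plates for seed culture. About 5 µl of a suspension of roughly 10^6 CFU/ml spotted onto Sensitivity disk agar with 5% horse blood. Plates incubated at 37 °C for 20 h, then MIC read.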
# Staphylococcus aureus [2] = assay: Antibacterial activity against ermC-inducible resistant Staphylococcus aureus after 20 hrs by agar dilution method
# In short: (§2)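 Agar dilution MIC. The inoculum came from a seed culture in Sensitivity test broth. A 5 µl portion of a cell suspension of about 10^6 CFU/ml was inoculated onto Sensitivity disk agar supplemented with 5% horse blood. Plates were incubated at 37 °C for 20 h, then MIC was read.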
# Staphylococcus aureus [3] = assay: Antibacterial activity against standard Staphylococcus aureus after 20 hrs by agar dilution method; in short: as §2
# Haemophilus influenzae [4] = assay: Antibacterial activity against standard Haemophilus influenzae after 20 hrs by agar dilution method; in short: as §1
# Staphylococcus aureus [5] = assay: Antibacterial activity against ermB-inducible resistant Staphylococcus aureus after 20 hrs by agar dilution method; in short: as §2
# Streptococcus pyogenes [6] = assay: Antibacterial activity against mefE efflux-resistant Streptococcus pyogenes after 20 hrs by agar dilution method
# In short: (§3)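 Agar dilution MIC. Streptococcal strains were pre-cultured on blood agar plates. A 5 µl portion of a cell suspension of about 10^6 CFU/ml was inoculated onto Sensitivity disk agar supplemented with 5% horse blood. Plates were incubated at 37 °C for 20 h, then MIC was read.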
# Streptococcus pneumoniae [7] = assay: Antibacterial activity against mefE efflux-resistant Streptococcus pneumoniae after 20 hrs by agar dilution method; in short: as §3
# Moraxella catarrhalis = assay: Antibacterial activity against standard Moraxella catarrhalis after 20 hrs by agar dilution method; in short: as §1
# Staphylococcus aureus [8] = assay: Antibacterial activity against ermA-constitutive resistant Staphylococcus aureus after 20 hrs by agar dilution method; in short: as §2
# Streptococcus pyogenes [9] = assay: Antibacterial activity against ermB-constitutive resistant Streptococcus pyogenes after 20 hrs by agar dilution method; in short: as §3
# Streptococcus pneumoniae [10] = assay: Antibacterial activity against ermB-inducible resistant Streptococcus pneumoniae after 20 hrs by agar dilution method; in short: as §3
# Streptococcus pneumoniae [11] = assay: Antibacterial activity against ermB-constitutive resistant Streptococcus pneumoniae after 20 hrs by agar dilution method; in short: as §3
# Haemophilus influenzae [12] = assay: Antibacterial activity against susceptible Haemophilus influenzae after 20 hrs by agar dilution method; in short: as §1
# Staphylococcus aureus [13] = assay: Antibacterial activity against susceptible Staphylococcus aureus after 20 hrs by agar dilution method; in short: as §2
SMILES,MIC (Streptococcus pneumoniae [1]) [µg/mL],MIC (Staphylococcus aureus [2]) [µg/mL],MIC (Staphylococcus aureus [3]) [µg/mL],MIC (Haemophilus influenzae [4]) [µg/mL],MIC (Staphylococcus aureus [5]) [µg/mL],MIC (Streptococcus pyogenes [6]) [µg/mL],MIC (Streptococcus pneumoniae [7]) [µg/mL],MIC (Moraxella catarrhalis) [µg/mL],MIC (Staphylococcus aureus [8]) [µg/mL],MIC (Streptococcus pyogenes [9]) [µg/mL],MIC (Streptococcus pneumoniae [10]) [µg/mL],MIC (Streptococcus pneumoniae [11]) [µg/mL],MIC (Haemophilus influenzae [12]) [µg/mL],MIC (Staphylococcus aureus [13]) [µg/mL]
CCC(=O)O[C@@H]1CC(=O)O[C@H](C)C[C@H](O)[C@H](N(C)CCCc2ccncc2)/C=C/[C@H](OC(C)=O)[C@H](C)C[C@H](CC=O)[C@H](O[C@@H]2O[C@H](C)[C@@H](O[C@H]3C[C@@](C)(O)[C@@H](OC(=O)CC)[C@H](C)O3)[C@H](N(C)C)[C@H]2O)[C@H]1OC,0.05,0.39,0.2,1.56,0.2,0.1,0.1,0.78,> 100,> 100,> 100,> 100,12.5,0.2
CCC(=O)O[C@@H]1CC(=O)O[C@H](C)C[C@H](O)[C@H](N(C)CCc2ccccc2)/C=C/[C@H](OC(C)=O)[C@H](C)C[C@H](CC=O)[C@H](O[C@@H]2O[C@H](C)[C@@H](O[C@H]3C[C@@](C)(O)[C@@H](OC(=O)CC)[C@H](C)O3)[C@H](N(C)C)[C@H]2O)[C@H]1OC,0.1,0.39,0.39,1.56,0.78,0.2,0.1,0.39,> 100,> 100,25,> 100,25,0.39
CCC(=O)O[C@@H]1CC(=O)O[C@H](C)C[C@H](O)[C@H](N(C)CCCCCc2ccccc2)/C=C/[C@H](OC(C)=O)[C@H](C)C[C@H](CC=O)[C@H](O[C@@H]2O[C@H](C)[C@@H](O[C@H]3C[C@@](C)(O)[C@@H](OC(=O)CC)[C@H](C)O3)[C@H](N(C)C)[C@H]2O)[C@H]1OC,0.1,0.39,0.39,3.13,0.78,0.2,0.2,0.39,> 100,25,12.5,100,25,0.39
CCC(=O)O[C@@H]1CC(=O)O[C@H](C)C[C@@H]2OC(=O)N(CCCc3ccccc3)[C@@H]2/C=C/[C@H](OC(C)=O)[C@H](C)C[C@H](CC=O)[C@H](O[C@@H]2O[C@H](C)[C@@H](O[C@H]3C[C@@](C)(O)[C@@H](OC(=O)CC)[C@H](C)O3)[C@H](N(C)C)[C@H]2O)[C@H]1OC,0.2,0.78,0.78,6.25,1.56,0.2,0.2,1.56,> 100,> 100,> 100,> 100,100,0.78
CCC(=O)O[C@@H]1CC(=O)O[C@H](C)C[C@H](O)[C@H](N(C)CCCc2ccccc2)/C=C/[C@H](OC(C)=O)[C@H](C)C[C@H](CC=O)[C@H](O[C@@H]2O[C@H](C)[C@@H](O[C@H]3C[C@@](C)(O)[C@@H](OC(=O)CC)[C@H](C)O3)[C@H](N(C)C)[C@H]2O)[C@H]1OC,0.05,0.2,0.2,1.56,0.2,0.1,0.1,0.39,> 100,100,12.5,> 100,25,0.2
CCC(=O)O[C@@H]1CC(=O)O[C@H](C)C[C@@H]2OC(=O)N[C@@H]2/C=C/[C@H](OC(C)=O)[C@H](C)C[C@H](CC=O)[C@H](O[C@@H]2O[C@H](C)[C@@H](O[C@H]3C[C@@](C)(O)[C@@H](OC(=O)CC)[C@H](C)O3)[C@H](N(C)C)[C@H]2O)[C@H]1OC,0.2,0.78,0.39,0.78,0.39,0.2,0.2,0.39,> 100,> 100,> 100,> 100,6.25,0.39
CCC(=O)O[C@@H]1CC(=O)O[C@H](C)C/C=C/C=C/[C@H](OC(C)=O)[C@H](C)C[C@H](CC=O)[C@H](O[C@@H]2O[C@H](C)[C@@H](O[C@H]3C[C@@](C)(O)[C@@H](OC(=O)CC)[C@H](C)O3)[C@H](N(C)C)[C@H]2O)[C@H]1OC,0.2,0.78,0.39,3.13,0.39,0.39,0.2,0.78,> 100,> 100,100,> 100,25,0.39
CCC(=O)O[C@@H]1CC(=O)O[C@H](C)C[C@H](O)[C@H](N(C)CCCc2ccncc2)/C=C/[C@H](OC(C)=O)[C@H](C)C[C@H](CC=O)[C@H](O[C@@H]2O[C@H](C)[C@@H](O)[C@H](N(C)C)[C@H]2O)[C@H]1OC,0.39,1.56,0.78,0.39,1.56,6.25,1.56,0.1,> 100,> 100,> 100,> 100,3.13,1.56
CCC(=O)O[C@@H]1CC(=O)O[C@H](C)C[C@H](O)[C@H](N(C)CCCCc2ccccc2)/C=C/[C@H](OC(C)=O)[C@H](C)C[C@H](CC=O)[C@H](O[C@@H]2O[C@H](C)[C@@H](O[C@H]3C[C@@](C)(O)[C@@H](OC(=O)CC)[C@H](C)O3)[C@H](N(C)C)[C@H]2O)[C@H]1OC,0.05,0.78,0.39,3.13,1.56,0.2,0.2,0.78,> 100,100,12.5,> 100,25,0.39
CCC(=O)O[C@@H]1CC(=O)O[C@H](C)C[C@@H]2OC(=O)N(CCCCc3ccccc3)[C@@H]2/C=C/[C@H](OC(C)=O)[C@H](C)C[C@H](CC=O)[C@H](O[C@@H]2O[C@H](C)[C@@H](O[C@H]3C[C@@](C)(O)[C@@H](OC(=O)CC)[C@H](C)O3)[C@H](N(C)C)[C@H]2O)[C@H]1OC,0.2,0.78,0.78,6.25,0.39,0.39,0.2,3.13,> 100,> 100,100,> 100,> 100,0.39
CCC(=O)O[C@@H]1CC(=O)O[C@H](C)C[C@@H]2OC(=O)N(Cc3ccccc3)[C@@H]2/C=C/[C@H](OC(C)=O)[C@H](C)C[C@H](CC=O)[C@H](O[C@@H]2O[C@H](C)[C@@H](O[C@H]3C[C@@](C)(O)[C@@H](OC(=O)CC)[C@H](C)O3)[C@H](N(C)C)[C@H]2O)[C@H]1OC,0.2,0.78,0.39,3.13,0.39,0.2,0.2,1.56,> 100,> 100,100,> 100,25,0.39
CCC(=O)O[C@@H]1CC(=O)O[C@H](C)C[C@@H]2OC(=O)N(CCc3ccccc3)[C@@H]2/C=C/[C@H](OC(C)=O)[C@H](C)C[C@H](CC=O)[C@H](O[C@@H]2O[C@H](C)[C@@H](O[C@H]3C[C@@](C)(O)[C@@H](OC(=O)CC)[C@H](C)O3)[C@H](N(C)C)[C@H]2O)[C@H]1OC,0.2,1.56,0.78,3.13,6.25,0.1,0.2,0.78,> 100,> 100,50,> 100,25,0.39
CC[C@H]1OC(=O)[C@H](C)[C@@H](O[C@H]2C[C@@](C)(OC)[C@@H](O)[C@H](C)O2)[C@H](C)[C@@H](O[C@@H]2O[C@H](C)C[C@H](N(C)C)[C@H]2O)[C@](C)(OC)C[C@@H](C)C(=O)[C@H](C)[C@@H](O)[C@]1(C)O [CLARITHROMYCIN],0.025,1.56,0.1,1.56,> 100,3.13,0.78,0.1,> 100,> 100,> 100,> 100,6.25,0.1
